Bioassay records from PubChem.
Most compounds without a hit are left out; they make up all but 1.9% or so of the library.
LEDGF integ inh: blocks HIV-1 LEDGF/p75-dependent DNA integration. TR-FRET IN-LEDGF/p75 DNA integration, Eu/Cy5. inhibition, % at 3.7 µM. actives 0.64% (n = 370,000). AID 743269;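 active = inhibition above the screen-wide mean plus 3 SD, cut at about 13% in these data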;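 note: signal is the Cy5 over europium emission ratio at 671 and 618 nm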
NSD2 inh: NSD2 (human) methyltransferase inhibition | actives 0.54% (n = 310,000) | NSD2 peptide methylation, AlphaScreen, 120 min | O96028 | AID 743445 | inhibition, % at 12.5 µM; in the data active = inhibition above about 50%
CASP6 VEID inh: caspase-6 (human) enzyme inhibition. P55212. AID 686996. actives 0.53% (n = 350,000). inhibition, % at 12.5 µM. purified caspase-6, Z-VEID-R110 cleavage fluorescence;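 active = mean inhibition across replicates at least about 35%, with every replicate also reaching that limit, limit read from the data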
TDP2 absorb: blocks human TDP2 phosphodiesterase activity; O95551; recombinant TDP2, T5PNP hydrolysis, p-nitrophenol absorbance 415 nm; inhibition, % at 12.8 µM; actives 0.34% (n = 370,000);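 active = inhibition above the mean of all tested compounds plus 3 SD, set per campaign, cut at about 25% in these data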
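System – recombinant human TDP2 · Quantity – TDP2 enzyme at 120 nM final · Doses – single concentration, 12.8 µM nominal, with 1% DMSO · Incubation – 2 h at 37 °C · Measured by – epi absorbance of p-nitrophenol freed from T5PNP by hydrolysis · Read-out – % inhibition relative to enzyme-containing and enzyme-free wells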
MBD2 inh: blocks human MBD2 binding to methylated DNA. inhibition, % at 4.4 µM. actives 0.31% (n = 370,000). Q9UBB5. TR-FRET, MBD2 binding to methylated oligonucleotide; in the data active = inhibition above about 13%
Target sequence (Q9UBB5 whole entry, looked up): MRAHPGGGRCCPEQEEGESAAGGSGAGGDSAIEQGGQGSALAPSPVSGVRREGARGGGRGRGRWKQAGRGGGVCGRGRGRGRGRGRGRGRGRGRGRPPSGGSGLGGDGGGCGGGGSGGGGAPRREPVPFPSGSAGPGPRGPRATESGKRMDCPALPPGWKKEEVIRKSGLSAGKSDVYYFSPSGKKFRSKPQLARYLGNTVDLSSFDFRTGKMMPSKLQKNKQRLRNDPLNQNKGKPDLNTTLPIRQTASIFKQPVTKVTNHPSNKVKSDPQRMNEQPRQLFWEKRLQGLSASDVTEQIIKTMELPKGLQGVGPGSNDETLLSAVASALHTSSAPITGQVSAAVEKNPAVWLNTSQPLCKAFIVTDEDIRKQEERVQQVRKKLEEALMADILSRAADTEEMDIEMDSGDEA
UHRF1 MBD2 ctr: blocks human UHRF1 binding to methylated DNA | inhibition, % at 4.4 µM | actives 0.75% (n = 370,000) | UHRF1 binding to methylated oligo, TR-FRET | AID 687016;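 note: UHRF1 SRA domain binding a hemimethylated CpG hairpin DNA probe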
UHRF1 DNA bind: UHRF1 methyl-oligo binding inhibition as MBD2 counter-screen | shares compounds with MBD2 inh | UHRF1 binding to methylated oligonucleotide, TR-FRET | inhibition, % at 4.4 µM | actives 25% (n = 1,000) | AID 720530;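 note: UHRF1 SRA domain binding a labeled hemimethylated CpG hairpin DNA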
MBD2 DBD conf: confirmation of human MBD2-DBD methylated oligonucleotide binding inhibitors; shares compounds with MBD2 inh; TR-FRET MBD2-DBD binding to methylated oligonucleotide; AID 720531; actives 26% (n = 1,000); inhibition, % at 4.4 µM; in the data active = inhibition above about 14%
CASP1 counter: selectivity counter-screen: inhibitors of human caspase-1; purified caspase-1, Z-YVAD-R110 cleavage fluorescence; 100 tested, under 10 active; AID 743289; activity change, negative = inhibition, % at 35 µM; shares compounds with CASP6 VEID inh;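 active = compounds lowering fluorescence whose fitted half-maximal concentration is no more than twice their top tested dose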
IN multimer act: activates HIV-1 integrase multimerization in LEDGF counter-screen; shares compounds with LEDGF integ inh; TR-FRET HIV-1 integrase multimerization, biochemical; activation, % at 7.7 µM; actives 17% (n = 2,000); AID 1053131; in the data active = activation above about 8.9%
TRFRET interf: counter-screen for LEDGF/p75 integration inhibitors: TR-FRET optical interference | inhibition, % at 7.7 µM | 2,000 tested, under 10 active | AID 1053135 | shares compounds with LEDGF integ inh | TR-FRET optical interference counterscreen, HIV-1 IN multimerization;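 active = inhibition above the mean over all tested compounds plus 3 SD, which no compound reached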
LEDGF integ conf: LEDGF/p75-dependent HIV-1 integration inhibition, confirmation; inhibition, % at 3.7 µM; AID 1053136; TR-FRET LEDGF/p75-dependent HIV-1 integration, biochemical; actives 36% (n = 2,000); shares compounds with LEDGF integ inh; in the data active = inhibition above about 14%
Alpha artifact: counter-screen for NSD2 inhibitors: AlphaScreen artifacts; AlphaScreen artifact counterscreen, preloaded methylated H4 peptide; shares compounds with NSD2 inh; AC35, µM (top dose mostly 10 µM); actives 9.4% (n = 1,500); call rule not given here
A number is an active result; 0 = inactive; - = no result shown; ! = not confirmed by another sample. Cut-off read from the data, not from the text of the source, unless noted: active = inhibition above about 21%; inactive = the rest.

SMILES	LEDGF integ inh	NSD2 inh	CASP6 VEID inh	TDP2 absorb	MBD2 inh	UHRF1 MBD2 ctr	CASP1 counter	others
Oc1cc2c(cc1O)[C@H]1c3ccc(O)c(O)c3OC[C@@]1(O)C2	83	109	37	0	0	0	0	Alpha artifact=4µM
CC[C@H](CO)Oc1cc(NCc2cccc(N)c2)c2ncn(C(C)C)c2c1	0	-	45.8	0	0	0	0
COc1cc(N(C(C)=O)c2ccc(O)c(C(=O)O)c2)c2ncccc2c1	16	86	44	0	0	0	0	IN multimer act=0;TRFRET interf=0;LEDGF integ conf=26;Alpha artifact=0
COc1cc(/C=C/C(=O)OC[C@H]2O[C@H](OC3(CO)OC(CO)C(O)C3O)[C@H](O)[C@@H](O)[C@@H]2O)ccc1O (some centres not stated)	0	-	0	0	0	0	-
Cc1ccc(S(=O)(=O)Nc2csc(C)c2C(=O)O)cc1	0	0	61.4	0	0	0	0
O=C(NNC(=O)C1CCC1)c1ccc(Br)cc1	0	0	0	0	0	0	-
COc1ccc(CNc2c(C(=O)O)cnc3c2cnn3C)cc1	0	0	0	0	0	0	-
C[C@@H]1CN([C@H](C)CO)C(=O)c2cc(NC(=O)Nc3ccc(F)cc3)ccc2O[C@@H]1CN(C)S(C)(=O)=O	-	-	0	-	-	-	-
CNC[C@@H]1Oc2ncc(C#Cc3ccncc3)cc2C(=O)N([C@H](C)CO)C[C@@H]1C	-	-	0	-	-	-	-
[O-][n+]1onc2c1CCc1c-2nn(-c2ccccc2Cl)[n+]1[O-]	0	0	81.5	0	0	0	0
COc1ccc(C(=O)Nc2ccc(S(=O)(=O)Nc3cnc4ccccc4n3)cc2)cc1	0	0	0	0	0	0	-
O=C1c2c(O)ccc(O)c2C(=O)c2c(NCCNCCO)ccc(NCCNCCO)c21	49.0	92.0	0	0	109.9	96.4	-	UHRF1 DNA bind=94.2;MBD2 DBD conf=106.1;IN multimer act=23.9;TRFRET interf=0;LEDGF integ conf=37.9!;Alpha artifact=2.03µM
CCOc1c(O)ccc(/C=C2\SC(=S)NC2=O)c1[N+](=O)[O-]	0	53	61	0	0	0	0	Alpha artifact=0
Cc1ccccc1C(=O)NNC(=S)NC(=O)c1ccc(Cl)cc1Cl	0	0	0	0	0	0	-
Cc1cc(C=O)c(C)n1-c1cc(C(=O)O)cc(C(=O)O)c1	0	84.2	41.3	0	13.8	49.2	0	UHRF1 DNA bind=39.3;MBD2 DBD conf=0;Alpha artifact=0
O=C(COC(=O)c1ccc([N+](=O)[O-])s1)Nc1cccc(S(=O)(=O)NC2=NCCCCC2)c1	0	-	98.1	0	0	0	0
CCSc1nnc(Nc2ccc(C)cc2)s1	0	0	-	0	0	0	-
CCC(=O)Nc1nnc(-c2ccncc2)s1	0	0	-	0	0	0	-
CO[C@H]1CN(C)C(=O)c2cc(NC(=O)c3cnccn3)ccc2OC[C@H](C)N(C(=O)C2CC2)C[C@@H]1C	-	-	0	-	-	-	-
CCCC(=O)Nc1ccc(NC(=O)Cc2ccccc2)cn1	0	0	-	0	0	0	-
O=P(c1ccccc1)(c1ccccc1)c1cc(S(=O)(=O)O)ccc1O	0	0	77.3	0	0	27.1	0
